Test results reported in ChEMBL document CHEMBL4261600 (Eur J Med Chem, 2018).

How the values were obtained:
A-431 = assay: Antiproliferative activity against human A431 cells after 72 hrs by Celltiter-Glo assay; assay type: functional; conditions: A-431, 72 h
In short: (§1)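 Cells seeded at 3000/well in 96-well plates, exposed to serially diluted compound for 72 h at 37 °C, 5% CO2. Viability read by CellTiter-Glo luminescence and normalized to DMSO control. GI50 derived from curve fit, mean of three independent measurements. Culture media: DMEM/10% FBS for adherent lines; IMDM for MV4-11 and MEC-1/2; RPMI 1640 for suspension lines and CHL.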

[1] = target: Serine/threonine-protein kinase 24 (Homo sapiens) (UniProt Q9Y6E0); assay: Binding affinity to wild-type human partial length MST3 (A30 to S311 residues) expressed in bacterial expression system assessed as remaining unbound target protein level at 1000 nM by Kinomescan method relative to control
OCI-AML-3 = assay: Antiproliferative activity against human OCI-AML3 cells after 72 hrs by Celltiter-Glo assay; assay type: functional; conditions: OCI-AML-3, 72 h; in short: as §1
CDK7/Cyclin H/MNAT1 = CDK7/Cyclin H/MNAT1 (Homo sapiens, UniProt P50613); assay: Inhibition of recombinant full length His-tagged human CDK7/cyclin H/MNAT1 expressed in baculovirus expression system
[2] = target: Serine/threonine-protein kinase ULK2 (Homo sapiens) (UniProt Q8IYT8); assay: Binding affinity to wild-type human partial length ULK2 (M1 to S301 residues) expressed in mammalian expression system assessed as remaining unbound target protein level at 1000 nM by Kinomescan method relative to control
Serine/threonine-protein kinase ULK2 (Homo sapiens), sequence (Q8IYT8 whole entry, the tested form may be a part): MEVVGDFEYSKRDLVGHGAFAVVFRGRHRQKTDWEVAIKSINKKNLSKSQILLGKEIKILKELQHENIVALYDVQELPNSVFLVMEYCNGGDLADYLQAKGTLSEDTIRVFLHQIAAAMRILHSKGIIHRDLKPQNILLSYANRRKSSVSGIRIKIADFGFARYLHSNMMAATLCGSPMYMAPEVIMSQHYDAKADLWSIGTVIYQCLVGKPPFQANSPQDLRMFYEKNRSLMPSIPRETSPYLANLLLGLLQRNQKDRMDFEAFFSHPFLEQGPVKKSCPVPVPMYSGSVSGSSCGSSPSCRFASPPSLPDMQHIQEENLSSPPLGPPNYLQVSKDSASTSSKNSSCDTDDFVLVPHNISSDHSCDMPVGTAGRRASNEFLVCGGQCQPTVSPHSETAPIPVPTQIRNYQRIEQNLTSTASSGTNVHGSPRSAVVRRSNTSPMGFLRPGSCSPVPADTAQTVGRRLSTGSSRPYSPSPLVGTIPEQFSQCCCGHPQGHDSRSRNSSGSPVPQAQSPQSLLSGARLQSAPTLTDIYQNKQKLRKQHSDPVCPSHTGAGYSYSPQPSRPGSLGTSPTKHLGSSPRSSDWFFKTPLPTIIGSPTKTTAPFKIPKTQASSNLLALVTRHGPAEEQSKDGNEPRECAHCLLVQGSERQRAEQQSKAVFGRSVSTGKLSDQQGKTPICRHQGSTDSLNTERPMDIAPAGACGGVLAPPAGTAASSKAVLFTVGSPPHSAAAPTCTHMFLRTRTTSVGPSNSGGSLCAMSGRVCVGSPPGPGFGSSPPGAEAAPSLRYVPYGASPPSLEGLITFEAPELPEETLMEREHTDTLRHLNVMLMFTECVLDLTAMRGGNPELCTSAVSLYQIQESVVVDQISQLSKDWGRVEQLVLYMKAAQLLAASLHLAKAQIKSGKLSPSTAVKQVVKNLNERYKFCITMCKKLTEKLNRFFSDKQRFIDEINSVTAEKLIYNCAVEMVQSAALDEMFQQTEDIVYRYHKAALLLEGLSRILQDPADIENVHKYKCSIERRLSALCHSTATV

Mus musculus = assay: Toxicity in nu/nu mouse xenografted with MV4-11 cells assessed as effect on body weight at 10 to 30 mg/kg, po administered via gavage for 21 days measured every day during compound dosing; assay type: organism-based; conditions: in vivo, 504 h
[3] = Clearance in Sprague-Dawley rat at 3 mg/kg, iv by LC-MS/MS analysis; assay type: ADME, organism-based; conditions: in vivo
[4] = target: Casein kinase I isoform alpha-like (Homo sapiens) (UniProt Q8N752); assay: Binding affinity to wild-type human full length CSNK1A1L (M1 to N337 residues) expressed in bacterial expression system assessed as remaining unbound target protein level at 1000 nM by Kinomescan method relative to control
Casein kinase I isoform alpha-like (Homo sapiens), sequence (Q8N752 whole entry, the tested form may be a part, canonical isoform): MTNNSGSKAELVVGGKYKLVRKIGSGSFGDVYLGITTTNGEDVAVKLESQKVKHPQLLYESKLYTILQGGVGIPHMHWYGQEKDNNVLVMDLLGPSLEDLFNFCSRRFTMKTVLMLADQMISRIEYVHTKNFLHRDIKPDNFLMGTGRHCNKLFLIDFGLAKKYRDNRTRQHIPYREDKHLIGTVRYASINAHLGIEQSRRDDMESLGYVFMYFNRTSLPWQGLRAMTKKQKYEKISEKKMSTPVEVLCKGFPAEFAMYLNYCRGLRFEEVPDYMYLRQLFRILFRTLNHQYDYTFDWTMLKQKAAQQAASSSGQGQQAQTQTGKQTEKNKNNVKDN
In short: (§2)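 Single-point competition binding screen across a panel of 468 kinases and mutants, with the inhibitor at 1 μM. Binding is read out as percent of a DMSO control, and targets below 1 percent control were classed as strong binders.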

[5] = target: Serine/threonine-protein kinase NLK (Homo sapiens) (UniProt Q9UBE8); assay: Binding affinity to wild-type human full length NLK (M13 to E527 residues) expressed in bacterial expression system assessed as remaining unbound target protein level at 1000 nM by Kinomescan method relative to control; in short: as §2
Serine/threonine-protein kinase NLK (Homo sapiens), sequence (Q9UBE8 whole entry, the tested form may be a part): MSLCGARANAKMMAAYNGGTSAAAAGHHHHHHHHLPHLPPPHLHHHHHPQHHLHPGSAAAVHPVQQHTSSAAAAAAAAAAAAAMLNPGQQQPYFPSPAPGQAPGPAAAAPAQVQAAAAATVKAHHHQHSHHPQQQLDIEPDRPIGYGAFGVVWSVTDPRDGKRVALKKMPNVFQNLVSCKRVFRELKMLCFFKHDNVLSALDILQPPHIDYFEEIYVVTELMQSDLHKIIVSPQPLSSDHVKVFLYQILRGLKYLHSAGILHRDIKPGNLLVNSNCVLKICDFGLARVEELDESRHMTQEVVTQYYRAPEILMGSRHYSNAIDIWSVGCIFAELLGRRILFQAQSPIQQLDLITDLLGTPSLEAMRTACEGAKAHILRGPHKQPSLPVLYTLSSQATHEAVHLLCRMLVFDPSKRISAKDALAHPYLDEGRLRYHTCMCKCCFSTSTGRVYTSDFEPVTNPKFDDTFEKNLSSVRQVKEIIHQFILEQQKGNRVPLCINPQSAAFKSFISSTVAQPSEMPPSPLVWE

[6] = target: Serine/threonine-protein kinase PLK2 (Homo sapiens) (UniProt Q9NYY3); assay: Binding affinity to wild-type human partial length PLK2 (H58 to F354 residues) expressed in mammalian expression system assessed as remaining unbound target protein level at 1000 nM by Kinomescan method relative to control
[7] = target: Protein kinase C epsilon type (Homo sapiens) (UniProt Q02156); assay: Binding affinity to wild-type human partial length PRKCE (A378 to P737 residues) expressed in mammalian expression system assessed as remaining unbound target protein level at 1000 nM by Kinomescan method relative to control
[8] = target: Mitogen-activated protein kinase kinase kinase 4 (Homo sapiens) (UniProt Q9Y6R4); assay: Binding affinity to wild-type human partial length MAP3K4 (G1319 to E1608 residues) expressed in bacterial expression system assessed as remaining unbound target protein level at 1000 nM by Kinomescan method relative to control
Mitogen-activated protein kinase kinase kinase 4 (Homo sapiens), sequence (Q9Y6R4 whole entry, the tested form may be a part): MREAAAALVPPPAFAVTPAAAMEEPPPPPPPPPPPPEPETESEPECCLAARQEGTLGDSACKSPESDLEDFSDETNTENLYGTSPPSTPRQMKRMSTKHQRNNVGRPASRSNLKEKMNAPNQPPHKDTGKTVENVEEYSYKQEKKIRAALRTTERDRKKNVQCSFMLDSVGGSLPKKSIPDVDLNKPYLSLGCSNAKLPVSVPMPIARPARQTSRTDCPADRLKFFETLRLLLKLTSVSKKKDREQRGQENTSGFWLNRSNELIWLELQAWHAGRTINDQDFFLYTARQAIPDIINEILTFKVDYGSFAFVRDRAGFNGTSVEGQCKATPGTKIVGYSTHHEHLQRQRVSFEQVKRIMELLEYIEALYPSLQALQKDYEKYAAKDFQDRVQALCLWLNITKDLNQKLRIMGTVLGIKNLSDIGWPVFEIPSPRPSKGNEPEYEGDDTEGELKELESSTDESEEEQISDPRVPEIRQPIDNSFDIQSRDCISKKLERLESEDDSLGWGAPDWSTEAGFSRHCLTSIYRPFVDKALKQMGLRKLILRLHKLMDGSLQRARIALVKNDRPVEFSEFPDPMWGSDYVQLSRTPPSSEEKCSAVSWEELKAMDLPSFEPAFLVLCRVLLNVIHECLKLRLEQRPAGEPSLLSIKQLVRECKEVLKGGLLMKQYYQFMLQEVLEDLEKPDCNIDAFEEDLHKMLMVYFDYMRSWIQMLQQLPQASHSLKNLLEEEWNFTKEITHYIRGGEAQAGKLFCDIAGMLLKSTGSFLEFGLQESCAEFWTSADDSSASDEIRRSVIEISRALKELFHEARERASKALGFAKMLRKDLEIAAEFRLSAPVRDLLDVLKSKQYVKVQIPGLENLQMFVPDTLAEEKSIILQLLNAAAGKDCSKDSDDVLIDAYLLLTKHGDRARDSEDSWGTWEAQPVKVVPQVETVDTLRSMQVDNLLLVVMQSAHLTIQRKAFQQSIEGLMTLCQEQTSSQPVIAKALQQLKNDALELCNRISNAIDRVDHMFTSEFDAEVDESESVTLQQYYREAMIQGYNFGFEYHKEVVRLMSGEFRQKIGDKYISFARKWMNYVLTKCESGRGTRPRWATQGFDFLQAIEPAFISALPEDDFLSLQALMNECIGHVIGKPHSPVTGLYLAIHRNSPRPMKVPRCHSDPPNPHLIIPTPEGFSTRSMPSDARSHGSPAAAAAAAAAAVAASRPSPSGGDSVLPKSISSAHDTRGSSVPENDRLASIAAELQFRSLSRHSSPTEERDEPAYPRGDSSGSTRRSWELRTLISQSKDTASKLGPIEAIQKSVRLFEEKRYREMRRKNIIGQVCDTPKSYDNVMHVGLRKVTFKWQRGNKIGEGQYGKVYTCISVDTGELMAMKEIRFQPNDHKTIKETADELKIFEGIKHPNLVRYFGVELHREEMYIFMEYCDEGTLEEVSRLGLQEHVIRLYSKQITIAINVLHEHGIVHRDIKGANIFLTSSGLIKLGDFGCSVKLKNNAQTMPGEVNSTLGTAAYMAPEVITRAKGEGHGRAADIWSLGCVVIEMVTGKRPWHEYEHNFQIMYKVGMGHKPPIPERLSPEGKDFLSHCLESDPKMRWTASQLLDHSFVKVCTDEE

[9] = target: Focal adhesion kinase 1 (Homo sapiens) (UniProt Q05397); assay: Binding affinity to wild-type human partial length FAK (D402 to R696 residues) expressed in bacterial expression system assessed as remaining unbound target protein level at 1000 nM by Kinomescan method relative to control
[10] = target: Ephrin type-A receptor 3 (Homo sapiens) (UniProt P29320); assay: Binding affinity to wild-type human partial length EPHA3 (D604 to K889 residues) expressed in bacterial expression system assessed as remaining unbound target protein level at 1000 nM by Kinomescan method relative to control
Ephrin type-A receptor 3 (Homo sapiens), sequence (P29320 whole entry, the tested form may be a part): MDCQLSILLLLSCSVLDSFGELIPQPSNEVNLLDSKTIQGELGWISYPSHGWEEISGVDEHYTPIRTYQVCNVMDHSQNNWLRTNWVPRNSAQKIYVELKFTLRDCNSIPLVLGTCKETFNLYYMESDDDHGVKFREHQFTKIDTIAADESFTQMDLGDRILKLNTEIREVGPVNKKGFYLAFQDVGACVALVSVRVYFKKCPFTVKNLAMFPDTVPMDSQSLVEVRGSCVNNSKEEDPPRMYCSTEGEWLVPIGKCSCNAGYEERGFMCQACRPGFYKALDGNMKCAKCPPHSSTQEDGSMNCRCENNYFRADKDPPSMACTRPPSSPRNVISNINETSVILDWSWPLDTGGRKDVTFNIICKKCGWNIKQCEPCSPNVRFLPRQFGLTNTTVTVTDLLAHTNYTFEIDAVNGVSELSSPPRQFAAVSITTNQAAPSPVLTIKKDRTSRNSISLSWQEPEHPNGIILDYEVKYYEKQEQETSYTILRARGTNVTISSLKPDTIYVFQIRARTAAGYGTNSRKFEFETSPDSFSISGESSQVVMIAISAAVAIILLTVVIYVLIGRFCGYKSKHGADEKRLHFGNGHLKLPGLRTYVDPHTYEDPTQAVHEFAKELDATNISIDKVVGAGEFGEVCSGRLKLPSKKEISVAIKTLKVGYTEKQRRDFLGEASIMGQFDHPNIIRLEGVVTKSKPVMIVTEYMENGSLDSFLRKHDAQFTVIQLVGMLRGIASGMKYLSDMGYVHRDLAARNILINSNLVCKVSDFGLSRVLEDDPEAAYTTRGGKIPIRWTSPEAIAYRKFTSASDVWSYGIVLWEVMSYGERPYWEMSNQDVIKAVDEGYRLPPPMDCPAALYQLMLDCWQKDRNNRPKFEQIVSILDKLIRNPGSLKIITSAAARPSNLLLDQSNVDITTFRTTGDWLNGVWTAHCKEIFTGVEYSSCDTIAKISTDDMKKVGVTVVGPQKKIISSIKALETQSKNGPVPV
In short: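 KINOMEscan binding panel of 468 kinases/mutants. Inhibitor was tested at a single concentration of 1 μM. Binding is reported as percent of control, defined relative to a DMSO control.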

[11] = target: Serine/threonine-protein kinase PRP4 homolog (Homo sapiens) (UniProt Q13523); assay: Binding affinity to wild-type human partial length PRP4 (D657 to I1007 residues) expressed in bacterial expression system assessed as remaining unbound target protein level at 1000 nM by Kinomescan method relative to control
[12] = tested on: Receptor-type tyrosine-protein kinase FLT3 (Homo sapiens), P36888 [UNDEFINED MUTATION]; assay: Binding affinity to human partial length FLT3 ITD/D835V double mutant expressed in bacterial expression system assessed as remaining unbound target protein level at 1000 nM by Kinomescan method relative to control
In short: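 KINOMEscan competition-binding profiling across the panel of 468 kinases and mutants, with inhibitor tested at 1 μM. Binding is expressed as percent of control, with DMSO as the reference control.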

[13] = target: Serine/threonine-protein kinase BRSK2 (Homo sapiens) (UniProt Q8IWQ3); assay: Binding affinity to wild-type human full length BRSK2 (M1 to L674 residues) expressed in bacterial expression system assessed as remaining unbound target protein level at 1000 nM by Kinomescan method relative to control; in short: as §2
[14] = target: Beta-adrenergic receptor kinase 1 (Homo sapiens) (UniProt P25098); assay: Binding affinity to wild-type human full length GRK2 (M1 to L689 residues) expressed in mammalian expression system assessed as remaining unbound target protein level at 1000 nM by Kinomescan method relative to control
In short: (§3)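 KINOMEscan competition binding profile across a panel of 468 kinases and mutants, with the inhibitor tested at a single concentration of 1 μM. Binding is reported as percent of control, meaning signal relative to a DMSO control.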

[15] = target: Dual specificity testis-specific protein kinase 1 (Homo sapiens) (UniProt Q15569); assay: Binding affinity to wild-type human full length TESK1 (R37 to S626 residues) expressed in bacterial expression system assessed as remaining unbound target protein level at 1000 nM by Kinomescan method relative to control
In short: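 Profiled in a KINOMEscan binding panel with the inhibitor at a single concentration of 1 μM. Binding to each kinase was read out as percent of control, relative to a DMSO control. Strong binders were defined as those with a percent control value below 1.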

[16] = target: TRAF2 and NCK-interacting protein kinase (Homo sapiens) (UniProt Q9UKE5); assay: Binding affinity to wild-type human partial length TNIK (D4 to K311 residues) expressed in bacterial expression system assessed as remaining unbound target protein level at 1000 nM by Kinomescan method relative to control
[17] = target: 5'-AMP-activated protein kinase catalytic subunit alpha-1 (Homo sapiens) (UniProt Q13131); assay: Binding affinity to wild-type human partial length AMPK alpha1 (M1 to E306 residues) expressed in bacterial expression system assessed as remaining unbound target protein level at 1000 nM by Kinomescan method relative to control; in short: as §3
5'-AMP-activated protein kinase catalytic subunit alpha-1 (Homo sapiens), sequence (Q13131 whole entry, looked up, the tested form may be a part): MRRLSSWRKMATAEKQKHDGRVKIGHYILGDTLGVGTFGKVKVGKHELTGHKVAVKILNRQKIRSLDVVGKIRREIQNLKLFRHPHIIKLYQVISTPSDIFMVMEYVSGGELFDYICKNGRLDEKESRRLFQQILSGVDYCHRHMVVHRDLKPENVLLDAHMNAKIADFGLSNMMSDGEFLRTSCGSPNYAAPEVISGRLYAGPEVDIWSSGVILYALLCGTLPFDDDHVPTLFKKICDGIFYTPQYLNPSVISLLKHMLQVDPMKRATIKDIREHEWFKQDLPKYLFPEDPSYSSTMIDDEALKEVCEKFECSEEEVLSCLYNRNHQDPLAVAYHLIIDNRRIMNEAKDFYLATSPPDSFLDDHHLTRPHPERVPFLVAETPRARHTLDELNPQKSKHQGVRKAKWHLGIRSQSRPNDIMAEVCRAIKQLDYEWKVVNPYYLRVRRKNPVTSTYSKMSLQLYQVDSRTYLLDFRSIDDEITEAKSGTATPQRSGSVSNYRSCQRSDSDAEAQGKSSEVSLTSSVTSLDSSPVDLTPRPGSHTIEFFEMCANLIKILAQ

Compound `COCCN[C@H]1CC[C@H](Nc2cc(-c3csc(NCC4(C#N)CCOCC4)n3)c(Cl)cn2)CC1` has a GI50 (A-431) of 19 nM, an Activity [1] of 90% and a GI50 (OCI-AML-3) of 6.6 nM. For the same compound, the IC50 (CDK7/Cyclin H/MNAT1) was 1720 nM, the Activity [2] was 100% and the Activity (Mus musculus) was “Non-Toxic”. For the same compound, the clearance [3] was 75.8 mL/min/kg, the Activity [4] was 96% and the Activity [5] was 100%. For the same compound, the Activity [6] was 100%, the Activity [7] was 93% and the Activity [8] was 89%. It also gave an Activity [9] of 84%, an Activity [10] of 94% and an Activity [11] of 100%. It also gave an Activity [12] of 65%, an Activity [13] of 75% and an Activity [14] of 91%. It also gave an Activity [15] of 92%, an Activity [16] of 64% and an Activity [17] of 94%.
